# In ChEMBL document CHEMBL1123247, “Nucleoside conjugates. 7. Synthesis and antitumor activity of 1-beta-D-arabinofuranosylcytosine conjugates of ether lipids” (J Med Chem, 1986):
# Assays:
# L1210 [1] = experiment: Antitumor activity against ic implanted L1210 lymphoid leukemia in mice expressed as active dose range (1,5,9qd treatment schedule) required to produce increase in life span by >25% was determined; Range 67-133; type: functional, Mus musculus
# Summary of the method: (§1)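 DBA/2J mice, groups of 6 (26-32 g), got 1 × 10^5 L1210 cells ic on day 0. Dosing was ip starting 24 h later, as a sonicated solution or suspension in 0.9% NaCl with 0.5% Tween-80, over a wide dose range. Mice were followed daily until death. Median survival T/C was taken from survivors per NCI protocols, and ILS = (T/C − 1) × 100. Active range means doses giving ILS ≥25%; optimal dose means greatest ILS.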
# L1210 [2] = experiment: Antitumor activity was determined against the ip implanted L1210 leukemia in mice by 45-day survivors in mice at 40 mg/kg (treatment of 1-5qd schedule) dosage; type: functional, Mus musculus; conditions: route intraperitoneal
# Summary of the method: (§2)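 DBA/2J mice in groups of 6 (wt 23-28 g) were inoculated ip with 1×10^6 L1210 cells on day 0. Dosing was ip from 24 h, in 0.9% NaCl with 0.5% Tween-80 (conjugates sonicated), across a range of doses. Mice were observed daily until death or 45 days. Median T/C was computed from survivors per NCI protocols, and ILS = (T/C − 1)×100.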
# L1210 [3] = experiment: Antitumor activity was determined against the ic implanted L1210 lymphoid leukemia in mice by range in survival days at 300 mg/kg (1 qd treatment schedule) dosage; Range is 19-23; type: functional, Mus musculus
# L1210 [4] = experiment: Antitumor activity was determined against the ip implanted L1210 leukemia in mice by range in survival days at 300 mg/kg (treatment of 1qd schedule) dosage; Range is 14->45; type: functional, Mus musculus; conditions: route intraperitoneal
# Summary of the method: (§3)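 DBA/2J mice, 23-28 g, in groups of 6, were inoculated ip with 1×10^6 L1210 cells on day 0. Dosing was ip starting 24 h later on the stated daily schedules. Conjugates were given as sonicated solutions and reference prodrugs as suspensions in 0.9% NaCl with 0.5% Tween-80. Mice were observed daily until death or 45 days. Median survival T/C was calculated from survivors per NCI protocols.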
# L1210 [5] = experiment: Antitumor activity was determined against the ic implanted L1210 lymphoid leukemia in mice by median survival time at 133 mg/kg (1,5,9qd treatment schedule) dosage; 20.0/8.0
# L1210 [6] = experiment: Antitumor activity against ic implanted L1210 lymphoid leukemia in mice expressed as active dose range (1 qd treatment schedule) required to produce increase in life span by >25% was determined; Range is 200-500
# L1210 [7] = experiment: Antitumor activity against the ic implanted L1210 lymphoid leukemia in mice expressed as optimal dose (1, 5, 9qd treatment schedule) required to produce greatest increase in life span was determined; type: functional, Mus musculus; summary of the method: as §1
# L1210 [8] = experiment: Antitumor activity was determined against the ic implanted L1210 lymphoid leukemia in mice by range in survival days at 100 mg/kg (treatment of 1-5qd schedule) dosage; Range is 21-24; type: functional, Mus musculus
# L1210 [9] = experiment: Antitumor activity against ic implanted L1210 lymphoid leukemia in mice expressed as active dose range (1-5qd treatment schedule) required to produce increase in life span by >25% was determined; Range is 40-100; type: functional, Mus musculus; summary of the method: as §1
# L1210 [10] = experiment: Antitumor activity against ip implanted L1210 leukemia in mice expressed as active dose range (1 qd treatment schedule) required to produce increase in life span by >25% was determined; Range is 300-500; type: functional, Mus musculus
# Summary of the method: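 DBA/2J mice, groups of 6 (23-28 g), were inoculated ip with 1 × 10^6 L1210 cells on day 0. Dosing was ip from 24 h, in 0.9% NaCl with 0.5% Tween-80 (sonicated solution or suspension). Mice were observed daily until death or day 45. Median survival T/C followed NCI protocols, and ILS = (T/C − 1) × 100. Active range means doses giving ILS ≥25%; optimal dose means greatest ILS.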
# P388 = experiment: Antitumor activity was determined against the ip implanted P388 leukemia in mice by change in […] at 67 mg/kg (treatment of 1,5,9qd schedule) dosage; type: functional, Mus musculus; conditions: route intraperitoneal
# Summary of the method: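 P388 leukemia, 1×10^6 cells implanted ip on day 0 into DBA/2J mice, groups of 6 (wt 23-33 g). Dosing ip started 24 h post-inoculation, vehicle 0.9% NaCl containing 0.5% Tween-80. Animals were observed daily until death or 45 days. Outputs were weight change, median survival T/C from survivors per NCI protocols, and %ILS = (T/C − 1) × 100.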
# L1210 [11] = experiment: Antitumor activity was determined against the ip implanted L1210 leukemia in mice by percent median survival rate (treated/control) at 200 mg/kg (treatment of 1-5qd schedule) dosage; 17.0/7.0; type: functional, Mus musculus; conditions: route intraperitoneal; summary of the method: as §2
# L1210 [12] = experiment: Antitumor activity was determined against the ic implanted L1210 lymphoid leukemia in mice by range in survival days at 300 mg/kg (treatment of 1-5qd schedule) dosage; Range is 15-18; type: functional, Mus musculus
# L1210 [13] = experiment: Antitumor activity was determined against the ip implanted L1210 leukemia in mice by percent median survival rate (treated/control) at 400 mg/kg (treatment of 1qd schedule) dosage; 9.5/8.0; type: functional, Mus musculus; conditions: route intraperitoneal; summary of the method: as §3
structure (smiles),measurement,setting,value
CCCCCCCCCCCCCCCC(=O)OC[C@H](COP(=O)(O)OP(=O)(O)OC[C@H]1O[C@@H](n2ccc(N)nc2=O)[C@@H](O)[C@@H]1O)OC(=O)CCCCCCCCCCCCCCC,Active dose range,L1210 [1],67 mg/kg/day
same,Survivors,L1210 [2],1
same,Range,L1210 [3],19
same,Range,L1210 [4],14
same,median survival time,L1210 [5],20 days
CCCCCCCCCCCCCCCCOCC(COP(=O)(O)OP(=O)(O)OC[C@H]1O[C@@H](n2ccc(N)nc2=O)[C@@H](O)[C@@H]1O)OC(=O)CCCCCCCCCCCCCCC (mixture of isomers),Active dose range,L1210 [6],200 mg/kg/day
same,Optimal dose,L1210 [7],167 mg
same,Range,L1210 [8],21
same,Active dose range,L1210 [9],40 mg/kg/day
CCCCCCCCCCCCCCCCCCOCC(COP(=O)(O)OP(=O)(O)OC[C@H]1O[C@@H](n2ccc(N)nc2=O)[C@@H](O)[C@@H]1O)OC(=O)CCCCCCCCCCCCCCC (mixture of isomers),Active dose range,L1210 [10],300 mg/kg/day
same,Weight change,P388,0.63 g mouse-1
Nc1ccn([C@@H]2O[C@H](CO)[C@@H](O)[C@@H]2O)c(=O)n1 [CYTARABINE],median survival time,L1210 [11],17 days
same,Range,L1210 [12],15
same,T/C,L1210 [13],9.5%
